The source made the active and inactive calls. The rule behind the calls is not given here.
Legend:
SH-SY5Y [1] = assay: Protection against H2O2-induced apoptosis in human SH-SY5Y cells assessed as increase in cell number at 1.56 to 6.25 uM preincubated for 24 hrs followed by H2O2 addition measured after 4 hrs by Giemsa staining based inverted phase contrast microscopic analysis; type: functional
How it was run: (§1)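 Cells at 3.5×10^4 cells/mL in 24-well plates were pretreated 24 h with compound at three concentrations, then H2O2 (4.8 mM stock) for 4 h. After PBS washes, cells were fixed in 4% paraformaldehyde/70% cold ethanol for 10 min. Staining was 6% Giemsa or DAPI for 5 min in the dark. Random fields were photographed at 200× by microscope, alongside control and model groups.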

[2] = Inhibition of H2O2-induced apoptosis in human HBMEC2 cells assessed as early apoptotic cells at 3.13 uM preincubated for 24 hrs followed by H2O2 addition measured after 4 hrs by Annexin V-FITC/propidium iodide staining based flow cytometry (reference value: 8.1 %); type: functional, HBMEC-2; parameters: scale not given: the % may be the effect or the level left
How it was run: (§2)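 Cells were seeded at 3.5×10^4 cells/mL in 6-well plates at 37 °C, 5% CO2. Compound was added at three concentrations for 24 h, then H2O2 (4.8 mM stock solution) to model and drug wells for 4 h. Cells were collected, washed in cold PBS and resuspended in annexin-binding buffer. Staining was annexin V-FITC 10 min, then PI 5 min, in the dark, followed by flow cytometry with quadrant gating.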

HBMEC-2 [3] = assay: Inhibition of H2O2-induced apoptosis in human HBMEC2 cells preincubated for 24 hrs followed by H2O2 addition measured after 4 hrs by Annexin V-FITC/propidium iodide staining based flow cytometry; type: functional, cell-based; how it was run: as §2
HBMEC-2 [4] = assay: Protection against H2O2-induced mitochondrial dysfunction in human HBMEC2 cells assessed as recovery of mitochondrial membrane potential at 1.56 to 6.25 uM preincubated for 24 hrs followed by H202 addition measured after 4 hrs by Rh123 staining based inverted light microscopic analysis; type: functional, cell-based
How it was run: (§3)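 Cells in 96-well plates (3.5×10^4 cells/mL) were grown 24 h. They were pretreated 24 h with compound at three concentrations, then exposed to H2O2 (4.8 mM stock) for 4 h. Medium was removed and Rh123 added for 30 min at 37 °C. Cells were washed twice in cold PBS and examined immediately under an inverted microscope for green fluorescence.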

[5] = Inhibition of H2O2-induced apoptosis in human HBMEC2 cells assessed as normal cells at 1.56 uM preincubated for 24 hrs followed by H2O2 addition measured after 4 hrs by Annexin V-FITC/propidium iodide staining based flow cytometry (reference value: 62.1 %); type: functional, HBMEC-2; parameters: scale not given: the % may be the effect or the level left; how it was run: as §2
SH-SY5Y [6] = assay: Protection against H2O2-induced mitochondrial dysfunction in human SH-SY5Y cells assessed as recovery of mitochondrial membrane potential at 1.56 to 6.25 uM preincubated for 24 hrs followed by H202 addition measured after 4 hrs by Rh123 staining based inverted light microscopic analysis; type: functional, cell-based; how it was run: as §3
SH-SY5Y [7] = assay: Inhibition of H2O2-induced apoptosis in human SH-SY5Y cells preincubated for 24 hrs followed by H2O2 addition measured after 4 hrs by Annexin V-FITC/propidium iodide staining based flow cytometry; type: functional, cell-based; how it was run: as §2
[8] = Inhibition of H2O2-induced apoptosis in human HBMEC2 cells assessed as normal cells at 6.25 uM preincubated for 24 hrs followed by H2O2 addition measured after 4 hrs by Annexin V-FITC/propidium iodide staining based flow cytometry (reference value: 62.1 %); type: functional, HBMEC-2; parameters: scale not given: the % may be the effect or the level left; how it was run: as §2
Chorioallantoic membrane [9] = assay: Induction of angiogenesis in chicken chorioallantoic membrane assessed as increase in microvessel formation at 1 mg/ml measured after 48 hrs by dissecting microscopic analysis; type: functional, cell membranes; details: Gallus gallus
How it was run: (§4)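 Fertile eggs were incubated 7 days at 37 °C and 60% humidity. A small window was opened at one end and the membrane was wetted with a drop of sterile saline. Test solution (0.5, 1 or 2 mg/mL) was applied to the allantoic membrane, with PBS for controls. After 48 h the membrane was separated from the shell, then viewed and photographed under a dissecting microscope.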

SH-SY5Y [10] = assay: Inhibition of H2O2-induced apoptosis in human SH-SY5Y cells assessed as normal cells at 3.13 uM preincubated for 24 hrs followed by H2O2 addition measured after 4 hrs by Annexin V-FITC/propidium iodide staining based flow cytometry (reference value: 67.2 %); type: functional; parameters: scale not given: the % may be the effect or the level left; how it was run: as §2
[11] = Inhibition of H2O2-induced apoptosis in human HBMEC2 cells assessed as necrotic cells at 6.25 uM preincubated for 24 hrs followed by H2O2 addition measured after 4 hrs by Annexin V-FITC/propidium iodide staining based flow cytometry (reference value: 0.4 %); type: functional, HBMEC-2; parameters: scale not given: the % may be the effect or the level left; how it was run: as §2
[12] = Inhibition of H2O2-induced apoptosis in human HBMEC2 cells assessed as necrotic cells at 1.56 uM preincubated for 24 hrs followed by H2O2 addition measured after 4 hrs by Annexin V-FITC/propidium iodide staining based flow cytometry (reference value: 0.4 %); type: functional, HBMEC-2; parameters: scale not given: the % may be the effect or the level left; how it was run: as §2
Chorioallantoic membrane [13] = assay: Induction of angiogenesis in chicken chorioallantoic membrane assessed as increase in vascular density at 1 mg/ml measured after 48 hrs by dissecting microscopic analysis; type: functional, cell membranes; details: Gallus gallus; how it was run: as §4
HBMEC-2 [14] = assay: Protection against H2O2-induced apoptosis in human HBMEC2 cells assessed as reduction in cell disruption at 1.56 to 6.25 uM preincubated for 24 hrs followed by H2O2 addition measured after 4 hrs by Giemsa staining based inverted phase contrast microscopic analysis; type: functional; how it was run: as §1
SH-SY5Y [15] = assay: Inhibition of H2O2-induced apoptosis in human SH-SY5Y cells assessed as late apoptotic cells at 3.13 uM preincubated for 24 hrs followed by H2O2 addition measured after 4 hrs by Annexin V-FITC/propidium iodide staining based flow cytometry (reference value: 26.5 %); type: functional; parameters: scale not given: the % may be the effect or the level left; how it was run: as §2
[16] = Inhibition of H2O2-induced apoptosis in human HBMEC2 cells assessed as late apoptotic cells at 1.56 uM preincubated for 24 hrs followed by H2O2 addition measured after 4 hrs by Annexin V-FITC/propidium iodide staining based flow cytometry (reference value: 29.4 %); type: functional, HBMEC-2; parameters: scale not given: the % may be the effect or the level left; how it was run: as §2
SH-SY5Y [17] = assay: Inhibition of H2O2-induced apoptosis in human SH-SY5Y cells assessed as late apoptotic cells at 1.56 uM preincubated for 24 hrs followed by H2O2 addition measured after 4 hrs by Annexin V-FITC/propidium iodide staining based flow cytometry (reference value: 26.5 %); type: functional; parameters: scale not given: the % may be the effect or the level left; how it was run: as §2
HBMEC-2 [18] = assay: Protection against H2O2-induced apoptosis in human HBMEC2 cells assessed as increase in cell number preincubated for 24 hrs followed by H2O2 addition measured after 4 hrs by DAPI staining based inverted phase contrast microscopic analysis; type: functional; how it was run: as §1
HBMEC-2 [19] = assay: Protection against H2O2-induced apoptosis in human HBMEC2 cells assessed as decrease in number of irregular cells preincubated for 24 hrs followed by H2O2 addition measured after 4 hrs by DAPI staining based inverted phase contrast microscopic analysis; type: functional, cell-based; how it was run: as §1
[20] = Inhibition of H2O2-induced apoptosis in human HBMEC2 cells assessed as normal cells at 3.13 uM preincubated for 24 hrs followed by H2O2 addition measured after 4 hrs by Annexin V-FITC/propidium iodide staining based flow cytometry (reference value: 62.1 %); type: functional, HBMEC-2; parameters: scale not given: the % may be the effect or the level left; how it was run: as §2
SH-SY5Y [21] = assay: Protection against H2O2-induced apoptosis in human SH-SY5Y cells assessed as increase in cell number preincubated for 24 hrs followed by H2O2 addition measured after 4 hrs by DAPI staining based inverted phase contrast microscopic analysis; type: functional; how it was run: as §1
SH-SY5Y [22] = assay: Inhibition of H2O2-induced apoptosis in human SH-SY5Y cells assessed as late apoptotic cells at 6.25 uM preincubated for 24 hrs followed by H2O2 addition measured after 4 hrs by Annexin V-FITC/propidium iodide staining based flow cytometry (reference value: 26.5 %); type: functional; parameters: scale not given: the % may be the effect or the level left; how it was run: as §2

With COc1cc(CNC(=O)/C=C/c2cc(OC)c(OC)cc2OC)ccc1O the Activity (SH-SY5Y [1]) was “Active”, the Activity [2] was 8.9% and the inhibition (HBMEC-2 [3]) was “Dose-dependent effect”. The Activity (HBMEC-2 [4]) was “Active”, the Activity [5] was 70.6% and the Activity (SH-SY5Y [6]) was “Active”. The inhibition (SH-SY5Y [7]) was “Dose-dependent effect”, the Activity [8] was 81.4% and the Activity (Chorioallantoic membrane [9]) was “Active”. It also gave an Activity (SH-SY5Y [10]) of 74.7%, an Activity [11] of 0.1% and an Activity [12] of 1%. The Activity (Chorioallantoic membrane [13]) was “Active”, the Activity (HBMEC-2 [14]) was “Active” and the Activity (SH-SY5Y [15]) was 21%. For the same compound, the Activity [16] was 19.3%, the Activity (SH-SY5Y [17]) was 23.9% and the Activity (HBMEC-2 [18]) was “Dose-dependent effect”. The Activity (HBMEC-2 [19]) was “Dose-dependent effect”, the Activity [20] was 80.5% and the Activity (SH-SY5Y [21]) was “Dose-dependent effect”. For the same compound, the Activity (SH-SY5Y [22]) was 14%.

Reference: ChEMBL document CHEMBL4406851, “Design, synthesis and biological evaluation of cinnamic acid derivatives with synergetic neuroprotection and angiogenesis effect” (Eur J Med Chem, 2019)
